Assay results: paper PMC12282411 (Virologica Sinica, 2025)
Substitutions are numbered along the chain they refer to. Structures can show the parent of a compound that is named as a salt.

Key:
DENV 2 [1] = experiment: Antiviral assay on Huh 7 cells; assay type: cell-based; settings: Dengue virus, Huh-7, 48 h, read-out: EC50 (Huh 7 μM)
How it was run: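 Huh 7 cells were seeded at 4×10^4/well and grown overnight at 37 °C, 5% CO₂. Test compound was serially diluted threefold from 50 µM in DMEM with 2% FBS and added to cells for 1 h. DENV 2 was added at MOI 1 for 1 h, then the inoculum was removed, cells washed with PBS, and compound re-added. After two days, supernatant viral RNA was quantified by one-step SYBR RT-qPCR against an NS5A standard curve.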

NS2B-NS3pro = target: T1, NS2B-NS3pro (Dengue virus type 2, UniProt P29990, M1488V); assay type: binding, DENV 2; settings: SPR
T1 sequence (P29990 with tags, fused parts or gaps T1441G/I1442G/L1443G/I1444G/R1445S/T1446G/DEL1448-1473/Q1474G/R1475G/M1488V): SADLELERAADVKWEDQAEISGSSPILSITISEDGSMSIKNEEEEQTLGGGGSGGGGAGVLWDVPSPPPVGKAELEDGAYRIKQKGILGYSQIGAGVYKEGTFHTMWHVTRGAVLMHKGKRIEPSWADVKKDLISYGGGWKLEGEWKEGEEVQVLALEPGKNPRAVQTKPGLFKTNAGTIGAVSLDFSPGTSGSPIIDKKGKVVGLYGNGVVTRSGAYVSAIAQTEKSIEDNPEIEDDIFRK

DENV 2 [2] = experiment: microbe, parasite or virus in culture; assay type: cell-based; settings: for EC50: Dengue virus, BHK-21, 48 h, read-out: EC50 (BHK-21 μM); for SI (CC50/EC50): selective index, BHK-21 CC50 / BHK-21 EC50
DENV 2 [3] = experiment: DENV 2 challenge of AG129 mice; assay type: in vivo; settings: for viral copy numbers in the spleen and liver: i.g., two days post infection, Fig. 2F
DENV 2 NS2B-NS3pro = target: T2, DENV 2 NS2B-NS3pro (Dengue virus type 2, UniProt P29990); experiment: Enzyme kinetic analysis; assay type: biochemical
T2 sequence (P29990 with tags, fused parts or gaps T1441G/I1442G/L1443G/I1444G/R1445S/T1446G/DEL1448-1473/Q1474G/R1475G): T1 sequence (P29990 with tags, fused parts or gaps T1441G/I1442G/L1443G/I1444G/R1445S/T1446G/DEL1448-1473/Q1474G/R1475G/M1488V) with V70M

ZIKV NS2B-NS3pro = target: T3, ZIKV NS2B-NS3pro (Zika virus, UniProt Q32ZE1); experiment: FRET assay on ZIKV NS2B-NS3pro; assay type: biochemical
T3 sequence (Q32ZE1 with tags, fused parts or gaps DEL1464-1489/Y1490G/V1491G/Y1492G/V1493G/K1494S/T1495G/K1497G/R1498G): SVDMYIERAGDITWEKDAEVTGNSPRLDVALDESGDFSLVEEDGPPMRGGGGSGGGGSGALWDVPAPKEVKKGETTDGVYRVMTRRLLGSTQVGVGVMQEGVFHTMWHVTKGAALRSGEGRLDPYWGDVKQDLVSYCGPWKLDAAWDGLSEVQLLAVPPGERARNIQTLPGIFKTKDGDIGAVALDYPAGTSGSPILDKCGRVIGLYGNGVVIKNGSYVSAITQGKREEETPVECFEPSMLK

Water solubility = assay type: physicochemical
Pharmacokinetics in rats = assay type: in vivo, Sprague-Dawley rats; settings: SD rats, i.v. as a reference
How it was run: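 Male Sprague-Dawley rats (180–220 g), three per group, were fasted overnight. Test compound was dosed i.g. at 20 mg/kg as a suspension in 0.4% sodium carboxymethylcellulose, or i.p. dissolved by sonication in 10% DMSO/40% PEG 300/5% Tween 80/45% saline. Jugular plasma was sampled repeatedly up to 36 h. Samples were mixed with diclofenac sodium, precipitated with acetonitrile, and analysed by LC-MS/MS. Parameters were derived by non-compartmental analysis.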

DENV 2 [4] = experiment: Time-of-addition assay; assay type: cell-based; settings: BHK-21 cells
How it was run: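 The assay used BHK-21 cells seeded overnight. In the treatment-mode arms, cells were infected at MOI 0.1 for 0–1 h, with compound applied as virus pretreatment for 1 h, cell pretreatment (–1–0 h), post-infection (1–46 h) or full-time (–1–46 h). In the addition-time arms, infection was at MOI 1 for 1 h, with compound added at 0–36 h. Readout at 48 h was supernatant RT-qPCR and IFA, with DMSO and ribavirin as controls.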

Compound: NC(=NCc1ccccc1)NC(=O)c1nc(Cl)c(N)nc1N [Benzamil hydrochloride]
- EC50 (DENV 2 [1]): 2620 nM
- binding affinity on NS2B-NS3pro (NS2B-NS3pro): almost no binding affinity
- EC50 (DENV 2 [2]): 368 nM
- SI (CC50/EC50) (DENV 2 [2]): 120.85
- SI (CC50/EC50) (DENV 2 [2]; listed as benzamil hydrochloride): greater than 100

Compound: CC1=NN(c2ccc(C)c(C)c2)C(=O)/C1=N\Nc1cccc(-c2cccc(C(=O)O)c2)c1O [Eltrombopag]
- viral copy numbers in the liver, spleen, and kidney (DENV 2 [3]; 10 or 20 mg/kg, i.g. or i.p., two days post challenge, Fig. 3C): reduced the viral copy numbers in the liver, spleen, and kidney in a dose-dependent manner
- decrease of viral loads in spleen (DENV 2 [3]; DENV 2 at 10^7 TCID50): more than 1 log
- expression of TNF-α and IL-6 in the blood (DENV 2 [3]; RT-qPCR, Fig. 3D): inhibited the expression of TNF-α and IL-6
- viral copy numbers in the spleen and liver (DENV 2 [3]): significantly reduced
- inhibitory effect on viral copies by delivery route (DENV 2 [3]; i.p. compared with i.g., Fig. 3C): stronger inhibitory effect when delivered via i.p.
- EC50 (DENV 2 [1]): 1460 nM
- reversibility of binding to DENV2 NS2B-NS3pro (DENV 2 NS2B-NS3pro; varying NS2B-NS3pro, fixed substrate 20 μM, eltrombopag 0, 10 and 20 μM): reversibly binds
- mode of inhibition with respect to substrate (DENV 2 NS2B-NS3pro; varying substrate, NS2B-NS3pro 300 nM, Vmax changes, Km unchanged): substrate-non-competitive manner
- IC50 (ZIKV NS2B-NS3pro): 29800 nM
- water solubility (Water solubility): poorly water-soluble
- pharmacokinetics i.p. compared with i.g. (Pharmacokinetics in rats): better absorption, distribution, and clearance
- EC50 (DENV 2 [2]): 316 nM
- inhibition on addition at 36 h or later (DENV 2 [4]; MOI = 1, RT-qPCR at 48 h): reduced inhibition
- time of addition following DENV 2 infection with effective inhibition (DENV 2 [4]; MOI = 1, RT-qPCR at 48 h): ≤ 24 h
- inhibition when added at the post-infection stage versus full-time treatment (DENV 2 [4]; RT-qPCR at 48 h): comparable inhibition
- effect on the viruses and cells themselves (pretreatment modes) (DENV 2 [4]; pretreatment of virus or of cell): negligible effect

Compound: COC(=O)N[C@H](C(=O)N1CC2(CC2)C[C@H]1c1nc(-c2ccc3c(c2)C(F)(F)c2cc(-c4ccc5[nH]c([C@@H]6[C@H]7CC[C@H](C7)N6C(=O)[C@@H](NC(=O)OC)C(C)C)nc5c4)ccc2-3)c[nH]1)C(C)C [GS-5885]
- viral copy numbers in the spleen and liver (DENV 2 [3]): no effect
- EC50 (DENV 2 [1]): 529 nM
- EC50 (DENV 2 [2]): 3320 nM

Compound: COC(=O)N[C@H](C(=O)N1CCC[C@H]1c1nc(-c2ccc3c(c2)O[C@@H](c2ccccc2)n2c-3cc3cc(-c4c[nH]c([C@@H]5CCCN5C(=O)[C@@H](NC(=O)OC)C(C)C)n4)ccc32)c[nH]1)C(C)C [MK-8742]
- viral copy numbers in the spleen and liver (DENV 2 [3]): no effect
- EC50 (DENV 2 [1]): 161 nM
- EC50 (DENV 2 [2]): 45.9 nM

Compound: C#CCC(Cc1cnc2nc(N)nc(N)c2n1)c1ccc(C(=O)N[C@@H](CCC(=O)O)C(=O)O)cc1 (stereo partly drawn) [Pralatrexate]
- EC50 (DENV 2 [1]): < 70 nM
- binding affinity on NS2B-NS3pro (NS2B-NS3pro): almost no binding affinity
- EC50 (DENV 2 [2]): < 7.6 nM
- SI (CC50/EC50) (DENV 2 [2]): >13684.21
- SI (CC50/EC50) (DENV 2 [2]; listed as pralatrexate): greater than 100

Compound: CCOC(=O)c1ccc(C#Cc2ccc3c(c2)C(C)(C)CCS3)nc1 [AGN190168]
- EC50 (DENV 2 [1]): 107 nM
- EC50 (DENV 2 [2]): 10900 nM
- SI (CC50/EC50) (DENV 2 [2]): 24.15

Compound: NC(=O)c1ncn([C@@H]2O[C@H](CO)[C@@H](O)[C@H]2O)n1 [Ribavirin]
- time of addition following DENV 2 infection with effective inhibition (DENV 2 [4]; MOI = 1, RT-qPCR at 48 h): ≤ 12 h

Compound: Cc1cc(-c2ccc(/N=N/c3ccc4c(S(=O)(=O)O)cc(S(=O)(=O)O)c(N)c4c3O)c(C)c2)ccc1/N=N/c1ccc2c(S(=O)(=O)O)cc(S(=O)(=O)O)c(N)c2c1O [Evans Blue]
- EC50 (DENV 2 [1]): 337 nM
- EC50 (DENV 2 [2]): 4850 nM
- SI (CC50/EC50) (DENV 2 [2]): 49.98
